This is a sample that favours compounds with a hit; in the whole collection about 2.4% have one here.
PP5 inh: PP5 phosphatase inhibitors, primary screen, biochemical, fluorescence; Serine/threonine-protein phosphatase 5 (Homo sapiens), P53041; purified PP5c, OMFP substrate fluorescence; inhibition, % at 6.7 µM; 0.18% of 320,000 active;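 active = inhibition above the campaign's mean inhibition across all tested compounds plus 3 SD, cut at about 9.5% in these data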;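 note: 0% = DMSO only and 100% = 100 µM cantharidin control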
Target sequence (P53041 whole entry, looked up): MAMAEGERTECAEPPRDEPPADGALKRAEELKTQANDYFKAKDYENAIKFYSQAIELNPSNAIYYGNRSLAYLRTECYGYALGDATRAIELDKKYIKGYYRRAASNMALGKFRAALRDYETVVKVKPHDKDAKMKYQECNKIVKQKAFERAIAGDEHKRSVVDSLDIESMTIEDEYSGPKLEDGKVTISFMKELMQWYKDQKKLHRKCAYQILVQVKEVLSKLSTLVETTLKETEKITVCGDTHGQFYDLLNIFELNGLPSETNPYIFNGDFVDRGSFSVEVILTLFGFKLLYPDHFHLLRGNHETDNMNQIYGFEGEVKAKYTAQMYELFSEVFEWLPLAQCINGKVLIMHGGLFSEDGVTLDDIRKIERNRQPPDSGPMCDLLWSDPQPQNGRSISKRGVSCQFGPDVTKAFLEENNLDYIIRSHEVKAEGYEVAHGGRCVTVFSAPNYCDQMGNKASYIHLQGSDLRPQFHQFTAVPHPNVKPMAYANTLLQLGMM
T cruzi repl: inhibitors of intracellular T. cruzi growth, primary screen, luminescence, NIH3T3 host cells; T. cruzi beta-gal in NIH3T3, 90 h; inhibition, % (no concentration beside the values); 1.4% of 300,000 active; AID 1885, 2009;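 active = mean inhibition across valid replicates above about 55%, limit read from the data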;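 note: signal also drops with host cell toxicity which is not excluded here; 0% = plate median of DMSO wells and 100% = zero luminescence signal; higher percent means less beta-gal luminescence so fewer parasites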
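Test system: β-gal T. cruzi (Tulahuen C4) inside NIH/3T3 cells / Quantity: 5,000 cells/well / Measured by: luminescence from GalScreen with 0.05% NP40, read after 60 min / Medium: DMEM plus 2% FBS / Measure: parasite load inhibition, % / Reagent: Tulahuen C4 trypomastigotes, 5000/well / Schedule: co-culture of at least 90 h after 3 h attachment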
GASC-1 inh: inhibitors of GASC-1 histone demethylase, primary screen, biochemical, fluorescence, DELFIA europium; Lysine-specific demethylase 4C (Homo sapiens), Q9H3R0; GST-JMJD2C(1-420) H3K9me3 demethylation; inhibition, % at 2.35 µM; 0.069% of 330,000 active;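 active = more than half of a compound's replicate wells show inhibition beyond 50%, single wells judged on their own value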;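 note: signal counts dimethyl H3K9 product captured on neutravidin plate; 0% = median of DMSO wells and 100% = 0.3 times that DMSO median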
pCIP destab: p/CIP-EGFP fusion destabilizers, primary screen, fluorescence, F442A cells | decrease of EGFP signal, % at 10 µM | 16 h | Q05BA5 | 0.01% of 290,000 active | AID 1984, 2009;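 active = EGFP signal decrease of at least 30% at 10 µM or well 3 SD below plate mean, unless failing retest; inactive = the rest, including hits failing retest or dose response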
Cardio protect: cardioprotection against H2O2-induced cell death, primary screen, uHTS, H9c2 cells, ATPLite luminescence | H9c2 cardiomyocytes, H2O2 injury protection, 2 h | 0.63% of 360,000 active | protection from H2O2 cell death, % at 20 µM;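 active = compounds giving at least 50% protection of heart cells from peroxide-induced death in the single-dose screen, raw or plate-pattern-corrected value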;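 note: 0% = DMSO wells with peroxide and 100% = DMSO wells without peroxide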
CTSL1 counter: Fasciola hepatica cathepsin L1 inhibitors, primary screen, counter-screen for PFM18AAP inhibitor project, biochemical, QFRET, fluorogenic peptide substrate; inhibition, % at 5.96 µM; AID 1906, 2009; 0.49% of 300,000 active; recombinant F. hepatica cathepsin L1, Z-Leu-Arg-MCA fluorescence;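 active = inhibition above the mean of all tested compounds plus 3 SD, set per screening campaign, cut at about 17% in these data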;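 note: 0% = plate median of test compound wells and 100% = 1 µM Z-Phe-Ala-diazomethylketone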
The depositor's hits bear a star.

How did CC(C)n1c(=O)c2ccccc2n1C(=O)c1ccccc1 do in these assays?
Cardio protect: -11

What do the screens show for `Cc1ccc2cc(C3C(C#N)=C(N)Oc4c3ccc3cccnc43)c(=O)[nH]c2c1` (stereo not drawn)?
PP5 inh: 3; T cruzi repl: -8; GASC-1 inh: 14; pCIP destab: 4; Cardio protect: 70*; CTSL1 counter: 0

How did COc1ccc(-c2cc3ccc(OC(C)C(=O)O)cc3oc2=O)cc1 (stereo not drawn) do in these assays?
T cruzi repl: -12; GASC-1 inh: -3; pCIP destab: 8; Cardio protect: -2

What do the screens show for `Cc1ccc(NC(=O)c2cc([N+](=O)[O-])ccc2NCc2cccnc2)cc1Cl`?
PP5 inh: 5; T cruzi repl: 57*; GASC-1 inh: 5; pCIP destab: -8; Cardio protect: -6; CTSL1 counter: 3

What do the screens show for `Cc1cccc(CSc2cccc3cccnc23)c1`?
PP5 inh: 0; T cruzi repl: 70*; GASC-1 inh: -11; pCIP destab: -16; Cardio protect: -4; CTSL1 counter: 4

Results for O=C(NNC(=O)c1cc(Br)ccc1O)c1csc(N2CCOCC2)n1 ?
PP5 inh: 3; GASC-1 inh: -4; Cardio protect: 66*

What do the screens show for `O=c1c2cnn(-c3ccccc3)c2nc(-c2ccco2)n1-c1ccccc1`?
PP5 inh: 1; T cruzi repl: 32; pCIP destab: 6; Cardio protect: 22; CTSL1 counter: 0

Results for CCOc1ccc2nc(N(CCN(CC)CC)C(=O)c3ccc([N+](=O)[O-])cc3)sc2c1 ?
PP5 inh: 1; T cruzi repl: 55*; GASC-1 inh: 1; pCIP destab: 13; Cardio protect: 3; CTSL1 counter: 0

What do the screens show for `OC(c1ccc(Cl)c(Cl)c1)c1ncc(-c2ccccc2C(F)(F)F)[nH]1` (stereo not drawn)?
Cardio protect: -8

Results for O=C(c1ccc(S(=O)(=O)N2CCCCCC2)cc1)N1CCN(c2ccccc2F)CC1 ?
PP5 inh: 1; T cruzi repl: 21; GASC-1 inh: 1; pCIP destab: -6; Cardio protect: 3; CTSL1 counter: 4

What do the screens show for `Fc1ccc(C(CCCn2nnc(-c3cccnc3)n2)c2ccc(F)cc2)cc1`?
PP5 inh: 6; T cruzi repl: 62*; GASC-1 inh: -7; pCIP destab: -8; Cardio protect: -22; CTSL1 counter: 0

What do the screens show for `Cc1ccc(OCC(=O)N2CCN(c3nnc(-c4ccccc4)c4ccccc34)CC2)cc1`?
PP5 inh: 4; T cruzi repl: 70*; GASC-1 inh: 0; pCIP destab: 6; Cardio protect: 17; CTSL1 counter: 3

How did O=C(Nc1nc2ccc(Cl)cc2s1)C1CC1 do in these assays?
PP5 inh: 2; T cruzi repl: 66*; GASC-1 inh: -7; Cardio protect: -13; CTSL1 counter: 3

Results for COc1cc(NC(=O)CSc2ccc(-c3ccccn3)nn2)cc(OC)c1 ?
PP5 inh: 1; T cruzi repl: 26; GASC-1 inh: 0; pCIP destab: -2; Cardio protect: 70*; CTSL1 counter: 5

How did CCOc1ccc(CC(=O)Nc2c(C(=O)Nc3ccccc3)oc3ccccc23)cc1OCC do in these assays?
PP5 inh: 0; T cruzi repl: 24; GASC-1 inh: 18; pCIP destab: 1; Cardio protect: 14; CTSL1 counter: 5

Results for CCN1CCN(CCC(=O)Nc2cc(OC)cc(OC)c2)CC1 ?
PP5 inh: 2; T cruzi repl: 3; GASC-1 inh: 17; pCIP destab: -3; Cardio protect: 2; CTSL1 counter: 2

Results for Cc1cc(C(=O)O)ccc1-n1c(C)cc(/C=C(/C#N)C(=O)Nc2ccccc2)c1C ?
PP5 inh: 1; T cruzi repl: 2; GASC-1 inh: 0; pCIP destab: 2; Cardio protect: -2; CTSL1 counter: 0

What do the screens show for `CC(C)(C)NC(=O)CN(Cc1cccs1)C(=O)C1COc2ccccc2O1` (stereo not drawn)?
PP5 inh: -1; T cruzi repl: 20; GASC-1 inh: 6; pCIP destab: -22; Cardio protect: 3; CTSL1 counter: -2

Results for Cc1ccc(C(=O)N(Cc2cccnc2)Cc2cc3cc(C)ccc3n3nnnc23)cc1 ?
PP5 inh: -2; T cruzi repl: 67*; GASC-1 inh: 11; pCIP destab: 2; Cardio protect: 9; CTSL1 counter: 14

Results for CC(C)(CN1CCN(C(c2ccccc2)c2ccccc2)CC1)NS(=O)(=O)c1ccccc1 ?
PP5 inh: 1; T cruzi repl: 62*; GASC-1 inh: -2; pCIP destab: 0; Cardio protect: -7; CTSL1 counter: 1

Results for CN(C)CCCN(C(=O)c1ccc(Br)s1)c1nc2cc3c(cc2s1)OCCO3 ?
PP5 inh: 1; T cruzi repl: inconclusive; GASC-1 inh: -4; Cardio protect: -7; CTSL1 counter: 0

How did O=C(N/N=C/c1c(O)ccc2ccccc12)c1cccc(C(F)(F)F)c1 do in these assays?
PP5 inh: -8; T cruzi repl: 57*; GASC-1 inh: -4; pCIP destab: -11; Cardio protect: 16; CTSL1 counter: 3

What do the screens show for `CC(C)(C(=O)N1CCC1(C)C(=O)NS(=O)(=O)c1ccc(Cl)s1)c1ccccc1` (stereo not drawn)?
Cardio protect: -2

Results for CCOc1ccccc1CN1CCN(Cc2ccc(C)o2)CC1CCO (stereo not drawn) ?
PP5 inh: 3; T cruzi repl: 4; GASC-1 inh: -4; pCIP destab: -4; Cardio protect: 6; CTSL1 counter: 0

How did COc1cccc(NC(=S)NN=C2CCC(C(C)(C)C)CC2)c1 (stereo not drawn) do in these assays?
PP5 inh: 0; T cruzi repl: -16; GASC-1 inh: 13; pCIP destab: 5; Cardio protect: -10; CTSL1 counter: 20*

Results for COc1c(C)cc(Br)cc1C(=O)Nc1cccc(NC(=O)c2ccco2)c1 ?
PP5 inh: 2; T cruzi repl: 26; GASC-1 inh: 5; pCIP destab: -1; Cardio protect: 20; CTSL1 counter: 1

Results for CC(OC(=O)c1ccc(Cl)cc1)C(=O)NCC1CCCCC1 (stereo not drawn) ?
PP5 inh: 2; Cardio protect: -8

What do the screens show for `COc1ccc(CN2CCC[C@]3(N[C@H](c4ccc(C)cc4)[C@@H]4C(=O)N(C)C(=O)[C@@H]43)C2=O)cc1`?
Cardio protect: -4
